In PMC9516706 (JACS Au, 2022):

What was measured:
A431 cells [1] = test: Cytotoxicity assay; format: cell-based, human; conditions: for Selective cytotoxicity to A431 cells: five different cell lines compared, cell viability assay
In short: (§1)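 Cells were seeded in 96-well plates and grown for 24 h. Medium was then replaced with medium containing the peptide amphiphile, and cells were incubated a further 20 h. Viability was read with WST-8 reagent. Lines were HeLa, A431, MCF-7 and HepG2 cancer cells, plus MvE and HEK293 normal cells.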

[2] = TEM observation of self-assembly; format: physicochemical; conditions: 1.0 wt % in PBS(+), stained with 2.0 wt % phosphotungstic acid, 200 kV
In short: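 A carbon-supported TEM grid was dipped in a 1.0 wt % peptide amphiphile solution in PBS(+) containing Ca²⁺ and Mg²⁺. The grid was dried, negatively stained with 2.0 wt % phosphotungstic acid, and imaged at 200 kV accelerating voltage.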

[3] = system: HeLa, A431, MCF-7, HepG2, MvE and HEK293 cells; test: Cytotoxicity assay; format: cell-based, human; conditions: up to 0.1 wt %; four different cell lines
In short: as §1

A431 cells [4] = test: Tyrosine kinase inhibitor assay; format: cell-based, human
A431 cells [5] = test: Fluorescence recovery after photobleaching; format: cell-based, human; conditions: 0.08 wt% C16-E4Y for 1 h, without C16-E4Y recovery within 1 s
[6] = Gel formation of C16-E4Y phosphorylated by tyrosine kinase; format: physicochemical; conditions: C16-E4Y 1 wt%, ATP 15 mM, c-Src kinase 6 µg/mL, 1× kinase buffer, 37 °C, 7 days
A431 tumor = test: Antitumor activity in vivo, A431-xenografted nude mice; conditions: same regimen, against PBS control group, n = 6
In short: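 Nude mice with A431 cells injected subcutaneously into the flank. PBS (30 μL) with 1.5 wt % test compound was injected directly into the tumour three times a week for 3 weeks, against a PBS control. Bodyweight was followed during dosing, and tumour volume was taken as longer diameter × shorter diameter² × 0.5. Mice were sacrificed 4 weeks after inoculation; n = 6.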

HeLa cells = test: Apoptosis and necrosis detection; format: cell-based, human; conditions: C16-E4Y 0.08 wt %, 1 h, counting at least 1000 cells in CLSM images
In short: (§2)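 Cells were grown on a dish for 24 h, then given medium containing test compound at 0.08 wt % for 1 h. Cells were stained with annexin V-FITC and propidium iodide using an apoptotic/necrotic/healthy cell detection kit. Staining was imaged by CLSM, with PI fluorescence marking membrane-damaged cells.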

HepG2 cells = test: Detection of a peptide amphiphile phosphorylated in cells; format: cell-based, human; conditions: HepG2 cells cultured with 0.05 wt % C16-E4Y; medium and cell lysate
A431 cells [7] = test: Localization of peptide amphiphiles in cells; format: cell-based, human; conditions: C16-E4Y 0.05 wt % with NBD-C8-E4Y 0.001 wt %, 24 h, ER-tracker and MitoRed, CLSM
A431 cells [8] = test: Apoptosis and necrosis detection; format: cell-based, human; conditions: C16-E4Y 0.08 wt %, 1 h, counting at least 1000 cells in CLSM images
In short: as §2

For N-palmitoyl-Glu-Glu-Glu-Glu [C16-E4], the “Selective cytotoxicity to A431 cells” value (A431 cells [1]) was “did not exhibit selective cytotoxicity”.

With “N-palmitoyl-Glu-Glu-Glu-Glu-Phe [C16-E4F]” the “Selective cytotoxicity to A431 cells” value (A431 cells [1]) was “did not exhibit selective cytotoxicity”.

For “N-palmitoyl-Glu-Glu-Glu-Glu-Ser [C16-E4S]”, the “Selective cytotoxicity to A431 cells” value (A431 cells [1]) was “did not exhibit selective cytotoxicity”.

For “N-capryloyl-Glu-Glu-Glu-Glu-Tyr [C8-E4Y]”, the “Self-assembly morphology by TEM” value [2] was “did not form any self-assembly body” and the “Cytotoxicity toward all cell lines tested” value [3] was “did not show cytotoxicity”.

For N-lauroyl-Glu-Glu-Glu-Glu-Tyr [C12-E4Y], the “Self-assembly morphology by TEM” value [2] was “formed only a few isolated short fibers” and the “Cytotoxicity toward all cell lines tested” value [3] was “did not show cytotoxicity”.

For `C#Cc1cccc(Nc2ncnc3cc(OCCOC)c(OCCOC)cc23)c1` [erlotinib], the “Effect of EGFR inhibitor on the cytotoxicity of C16-E4Y” value (A431 cells [4]) was “alleviated the cytotoxicity”.

With “N-palmitoyl-Glu-Glu-Glu-Glu-Tyr [C16-E4Y]” the “Self-assembly morphology by TEM” value [2] was “nanosized strings several hundred nanometers in length”, the “Fluorescence recovery of ER-tracker after photobleaching” value (A431 cells [5]) was “recovered relatively slowly” and the “Gelation after incubation with a tyrosine kinase and ATP” value [6] was “partially gelated”. For the same molecule, the “Bodyweight of treated mice” value (A431 tumor) was “comparable to those of the control group”, the “Cells in early apoptosis” value (HeLa cells) was 0.4% and the “Cytotoxicity toward A431 cells compared with the other cell lines” value (A431 cells [1]; 0.05 wt %, 20 h incubation, WST-8, five replicates) was “remarkably higher cytotoxicity”. For the same molecule, the “Dose dependence of cytotoxicity” value (A431 cells [1]; A431 cells, Figure 3b) was “dose-dependent”, the “Intracellular phosphorylation (C16-E4pY by MALDI-TOF/MS)” value (HepG2 cells) was “not detected” and the Intracellular localization (A431 cells [7]) was “accumulated on ER selectively”. The “Cells in early apoptosis” value (A431 cells [8]) was 15.4%.
